Laboratory results as given in ChEMBL document CHEMBL6177924, “Synthesis and antifungal evaluation of new azole derivatives containing 1,2,3-triazole” (RSC Med Chem, 2025).
Active and inactive are the calls of the source. The rule behind the calls is not given here.

Key:
Candida albicans [1] = assay: Antifungal activity against Candida albicans assessed as sparse distribution of fungal cells at 0.27 to 1.06 microg/ml measured after 4 to 8 hrs by inverted microscopic analysis; format: functional, organism-based; conditions: dose 0.27-1.06 µg/ml, time 4-8 hrs
Outline: (§1)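 Hyphae were induced in SD+10% FBS or in Spider medium. Log-phase cells at 1×10^5 CFU/mL final, 1 mL per well in 24-well plates, 3 wells per group. Drug at 0.27, 0.53 or 1.06 µg/mL, fluconazole, or no-drug control. Incubated at 30 °C; hyphal formation observed and photographed by inverted microscope at 4 h and 8 h.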

Cell membrane = assay: Induction of cell membrane permeability in Candida albicans assessed as increase in red fluorescence incubated for 16 to 24 hrs by PI staining based fluorescence microscopic analysis; format: subcellular; conditions: time 16-24 hrs
Outline: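 C. albicans at 1×10^5 CFU/mL in SDB grown with drug (0.27, 0.53, 1.06 µg/mL), fluconazole or no drug at 30 °C, 150 r/min, for 16-24 h. Cells washed and resuspended in PBS at 2×10^6 CFU/mL. Stained with propidium iodide (final 5 µg/mL) 30 min at room temperature in the dark, then washed. Imaged by fluorescence microscopy and fluorescence intensity measured.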

Candida albicans [2] = assay: Antifungal activity against Candida albicans assessed as inhibition of yeast state o mycelium state transformation at 0.27 to 1.06 microg/ml measured after 4 to 8 hrs by inverted microscopic analysis; format: functional, organism-based; conditions: dose 0.27-1.06 µg/ml, time 4-8 hrs; outline: as §1
Candida albicans [3] = assay: Antifungal activity against Candida albicans assessed as reduction in invasion ability at 0.27 to 1.06 microg/ml measured after 4 to 8 hrs by inverted microscopic analysis; format: functional, organism-based; conditions: dose 0.27-1.06 µg/ml, time 4-8 hrs; outline: as §1
Candida albicans [4] = assay: Antibiofilm activity in Candida albicans SC5314 assessed as appearance of fungal cells in pseudomycelial shape with few mycelia measured after 24 hrs by inverted microscopic analysis; format: functional, organism-based; conditions: dose 0.27-1.06 µg/ml
Outline: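 Log-phase C. albicans in RPMI1640+10% FBS at 1×10^5 CFU/mL allowed to adhere in 24-well plates for 90 min at 30 °C; unattached medium removed. 1 mL medium with drug (0.27, 0.53, 1.06 µg/mL) or without drug added; 24 h at 30 °C. Biofilm stained with crystal violet 30 min, washed 3× with PBS, viewed by inverted microscope.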

Candida albicans [5] = assay: Induction of morphological changes in Candida albicans assessed as loose distribution of cytoplasm at 0.53 microg/ml incubated for 16 to 24 hrs by transmission electron microscopic analysis; format: functional, organism-based; conditions: dose 0.53 µg/ml, time 16-24 hrs
Outline: (§2)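 C. albicans at 5×10^5 CFU/mL in SDB shaken with drug (0.27, 0.53, 1.06 µg/mL), fluconazole or no drug at 30 °C, 150 r/min, for 16-24 h. Pellets washed with PBS and fixed in cold 3% paraformaldehyde/2.5% glutaraldehyde at 4 °C, then 1% OsO4. Dehydrated in acetone and embedded in Epon-812. 60-90 nm sections stained with uranyl acetate and lead citrate, imaged by TEM.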

Candida albicans [6] = assay: Induction of morphological changes in Candida albicans assessed as cell enlargement at 0.53 to 1.06 microg/ml incubated for 16 to 24 hrs by transmission electron microscopic analysis; format: functional, organism-based; conditions: dose 0.53-1.06 µg/ml, time 16-24 hrs; outline: as §2
Candida albicans [7] = assay: Induction of morphological changes in Candida albicans assessed as effect on cytoplasmic structure at 0.53 to 1.06 microg/ml incubated for 16 to 24 hrs by transmission electron microscopic analysis; format: functional, organism-based; conditions: dose 0.53-1.06 µg/ml, time 16-24 hrs; outline: as §2
16HBE14o- = assay: Cytotoxicity against human 16HBE14o- cells assessed as reduction in cell viability at <=4 microg/ml incubated for 48 hrs by CCK8 assay; format: toxicity, cell-based; conditions: dose < 4 µg/ml
Outline: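 16HBE cells in RPMI1640 with 10% FBS and 1% antibiotics, seeded in 96-well plates and attached for 24 h at 37 °C. Drug serially diluted 5-fold from 100 µg/mL in complete medium, with growth and blank controls. Exposure 48 h, then viability read with CCK8 reagent.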

`O=C(Cn1cc(COC(Cn2ccnc2)c2ccc(Cl)cc2Cl)nn1)c1ccc2ccccc2c1` (centres undefined) was tested, and the Activity (Candida albicans [1]) was “Active”, the Activity (Cell membrane) was “Dose-dependent-effect” and the Activity (Candida albicans [2]) was “Active; Better Than That Of Fluconazole Group”. The Activity (Candida albicans [3]) was “Active; Better Than That Of Fluconazole Group”, the Activity (Candida albicans [4]) was “Dose-dependent-effect” and the Activity (Candida albicans [5]) was “Active”. For the same compound, the Activity (Candida albicans [6]) was “Active”, the Activity (Candida albicans [7]) was “Active” and the Activity (16HBE14o-) was “Non-toxic”.
